Compound activity as filed in PubChem.
Only some compounds are listed: those with a hit (about 3.5% of all), similar ones and a draw of the others.
MrgX1 antagonist: human MrgX1 receptor antagonism, primary screen; AID 588676; MRGX1-HEK293 calcium flux, Fluo-4, BAM8-22 antagonism; active compounds read low; B-score at 10 µM; Q96LB2; actives 1.3% (n = 310,000);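 active = calcium-response B-score plate-corrected more than 3 library SD below zero, starting fluorescence within 5 deviations, no agonist response on first addition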;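 also: peak minus trough fluorescence over baseline after final BAM8-22 challenge near maximal dose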
Target sequence (Q96LB2 whole entry, looked up): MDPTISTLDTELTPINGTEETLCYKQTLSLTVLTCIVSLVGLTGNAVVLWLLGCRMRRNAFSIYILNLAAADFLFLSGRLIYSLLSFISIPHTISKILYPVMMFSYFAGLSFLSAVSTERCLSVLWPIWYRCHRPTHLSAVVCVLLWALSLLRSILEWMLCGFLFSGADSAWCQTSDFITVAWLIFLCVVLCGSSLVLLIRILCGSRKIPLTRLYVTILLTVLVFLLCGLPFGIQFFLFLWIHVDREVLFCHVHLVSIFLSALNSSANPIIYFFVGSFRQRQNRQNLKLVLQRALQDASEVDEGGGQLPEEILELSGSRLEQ
RGS4 inh: human RGS4 inhibition; P49798; HEK293 M3R/RGS4 inducible, Fluo-4 calcium flux; active compounds read high; triggered by carbachol at its EC20; B-score at 10 µM; actives 0.45% (n = 310,000); AID 463165;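 active = B-score, a plate-corrected calcium signal, over three deviations above library mean, with baseline fluorescence within five deviations of library mean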;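 also: RGS4 expression induced by doxycycline in cells with stable M3 receptor; B-score is computed from the integrated fluorescence ratio over baseline after carbachol; higher B-score means a larger calcium signal and so more RGS4 inhibition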
Target sequence (P49798 whole entry, looked up): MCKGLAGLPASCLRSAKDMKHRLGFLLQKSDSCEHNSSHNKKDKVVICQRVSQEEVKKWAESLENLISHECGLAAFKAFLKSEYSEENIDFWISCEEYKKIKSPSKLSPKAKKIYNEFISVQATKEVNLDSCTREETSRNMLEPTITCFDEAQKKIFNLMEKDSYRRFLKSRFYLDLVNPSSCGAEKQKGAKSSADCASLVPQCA
MrgX1 agonist: activates human MrgX1 receptor signaling. Q96LB2. MrgX1-HEK293 cells, Fluo-4 calcium fluorescence, agonist mode; active compounds read high. B-score at 10 µM. actives 0.44% (n = 310,000);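 active = calcium response B-score plate-corrected fluorescence ratio at least 3 library SD, with starting fluorescence B-score inside 5 SD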
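Material: MrgX1-expressing HEK293 cells / Dosing: compound as first of three additions / Incubation: overnight seeding, then 1 h dark dye loading / Signal: Fluo-4 NW calcium fluorescence / Evaluation: B-scored fluorescence response ratio / Benchmarks: positive and negative control wells on each plate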
RGS4 act: potentiators or activators of RGS4. HEK293 M3R/inducible RGS4, carbachol calcium flux Fluo4; active compounds read low. B-score at 10 µM. actives 0.92% (n = 310,000). AID 463111;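 active = B-score of the integrated calcium signal more than 4 SD below the library mean, with starting fluorescence not abnormally high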;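 also: negative B-score means reduced calcium response which marks RGS4 activation or potentiation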
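System – HEK293 FlpIn-TREx cells, stable M3R, doxycycline-inducible RGS4 · Reagent – ECmax carbachol challenge · Times – compound preincubation 20 min at room temperature before agonist · Technique – Fluo4 fluorescence kinetic imaging of calcium · Measure – B score of integrated Fluo4 ratio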
MrgX1 allo act: human MrgX1 positive allosteric modulation, primary screen; Q96LB2; actives 0.63% (n = 310,000); MrgX1-HEK293, Fluo-4 calcium flux, FDSS; active compounds read high; B-score at 10 µM;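 active = plate-corrected calcium response at least 3 library SD above typical, normal starting fluorescence, not activating the receptor alone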;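 also: compound read alongside a low EC10 to EC30 dose of BAM8-22 agonist; peak minus trough fluorescence over baseline measured at the second addition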
Each line names hits and unclear results; the compound was inactive in the other large screens.

COc1ccc(C(=O)CSc2nnc(CN3CCCCC3)n2-c2ccc(F)cc2)cc1	none
COc1ccc(NC2CCCN(C(=O)C3(C)CCCCC3)C2)cc1OC (stereo unspecified)	none
O=C(Nc1nc(-c2ccccc2)cs1)c1ccc(N2CCOCC2)c([N+](=O)[O-])c1	MrgX1 antagonist -7.4
COc1ccc2noc3c2c1C(=O)c1ccccc1-3	RGS4 act -7.2
CCCCN(CC)S(=O)(=O)c1ccc(C(=O)Nc2nnc(-c3cccs3)o2)cc1	MrgX1 agonist 33
Cc1cc(C2(c3ccc(O)c(C)c3)C(=O)Nc3ccccc32)ccc1O	none
Cc1ccc(-n2nc(C)c(/C=N/NC(=O)c3cccnc3)c2Cl)cc1	MrgX1 antagonist -4.82
Cc1c(C(=O)Nc2c(C)n(C)n(-c3ccccc3)c2=O)oc2ccc(Cl)cc12	none
CCOC(=O)c1c(/N=C/c2ccc(OC)cc2O)sc2c1CCN(C)C2	MrgX1 antagonist -4.8
Cc1cc(-c2ccco2)n2c(nc3ccccc32)c1C#N	none
Cc1ccc(Nc2ccc(S(=O)(=O)N3CCOCC3)cc2[N+](=O)[O-])cc1C	MrgX1 antagonist -9.2
N#CCCN(C(=O)COC(=O)c1ccc(CNS(=O)(=O)c2ccc(F)c(Cl)c2)cc1)c1ccc(F)cc1	RGS4 act -8.84
Cc1cccc(NC(=O)c2cccnc2)c1	none
Cc1ccc(C)c(Cn2c(C(=O)OC(C)C)cc3c2ccn3C)c1	RGS4 act -6.99
CCc1ccc(NC(=S)Nc2ccc(S(=O)(=O)Nc3ncccn3)cc2)cc1	none
CCCOc1ccccc1C(=O)N(Cc1cccc(Br)c1)C1CCS(=O)(=O)C1 (stereo unspecified)	none
CC[N+](C)(CC)CCC(c1ccccc1)C1CCCCC1 (stereo unspecified)	RGS4 act -8.7
O=C(NC1CCCCC1)C(c1ccc(F)cc1)N(CCc1ccccc1)C(=O)CN1C(=O)c2ccccc2S1(=O)=O (stereo unspecified)	MrgX1 antagonist -8.9
CCOc1cc(/C=C(\C#N)C(=O)Nc2ccccc2C(=O)O)ccc1OC(=O)c1ccc(C)cc1	MrgX1 antagonist -4.9
O=C1CC(c2ccco2)CC(O)=C1C=NCC1CCNCC1 (stereo unspecified)	RGS4 act -7.8
NC(=O)c1nsc(C(=O)N(Cc2ccc(F)cc2)C(C(=O)NCC2CCCO2)c2ccc(O)cc2)c1N (stereo unspecified)	none (no result: MrgX1 antagonist, MrgX1 agonist, MrgX1 allo act)
CCOc1cc(/C=N/NC(=O)c2ccncc2)ccc1OC(=O)c1ccco1	none
Cc1cc(/C=C2\C(=N)N3N=C(CC(=O)N4CCOCC4)SC3=NC2=O)c(C)n1Cc1ccccc1	none
COc1ccc(C/C(N)=N/O)cc1	MrgX1 antagonist -8.3
O=C(Nc1ccc(Cl)c(Cl)c1)OCCNC(=O)c1cccc(Cl)c1	MrgX1 antagonist -5.34
O=C(O)CCn1nnc2ccccc21	none
COc1ccc(C2=C(Nc3ccc(F)cc3)c3ccccc3C2=O)cc1	none
COc1ccccc1OCCNC(=O)CC(NC(C)=O)c1ccccc1 (stereo unspecified)	none
CCOC(=O)C1CCN(C(=O)CN(C)S(=O)(=O)c2ccc3c(c2)c(=O)n(C)c(=O)n3C)CC1	none
Cc1ccc(OCC(=O)NNC(=S)NC(=O)C2CCCCC2)c(C)c1	MrgX1 agonist 48, RGS4 act -7.1
O=C1c2ccccc2S(=O)(=O)c2cc(N3CCc4ccccc4C3)ccc21	none
CCCCn1c(N)c(N(CC(C)C)C(=O)c2oc3c(Cl)cccc3c2C)c(=O)[nH]c1=O	none
CCCNC(=O)c1ccc2c(c1)nc(C)n2-c1cccc(Cl)c1	RGS4 act -7.5
Cc1ccc(S(=O)(=O)N2CCC(C(=O)NCCC3=CCCCC3)CC2)c(C)c1	none
Oc1cccc2c(NC(=S)Nc3ccc(SC(F)F)cc3)cccc12	MrgX1 antagonist -5.3
CCc1noc(C)c1C(=O)Nc1ccc(F)c(F)c1F	none
CCc1ccccc1NC(=S)N1N=CCC1c1ccccc1 (stereo unspecified)	MrgX1 agonist 37
Cc1ccc(OC(C)C(=O)Nc2ccc(S(=O)(=O)Nc3nccs3)cc2)cc1 (stereo unspecified)	none
COc1ccc(NC(=O)CN(c2ccccc2F)S(=O)(=O)c2ccc(C)cc2)c(OC)c1	none
N#C/C(=C\c1ccccc1[N+](=O)[O-])c1nc(C2CC2)cs1	none
O=[N+]([O-])c1ccc(N2CCN(S(=O)(=O)c3ccccc3)CC2)cc1	none
O=C(O)c1ccc(CNC(=O)c2ccccc2NC(=O)c2ccc([N+](=O)[O-])cc2)cc1	MrgX1 antagonist -4.94
CC1Cc2ccccc2N1C(=O)CSc1nc2c(c(=O)n(C)c(=O)n2C)n1Cc1ccccc1 (stereo unspecified)	RGS4 act -7.2
Cc1ccccc1NC(=O)CCc1nnc2ccc(N3CCC4(CC3)OCCO4)nn12	none
CCOc1ccc(C(=O)NCCNC(=O)c2ccc(OCC)cc2)cc1	none
O=[N+]([O-])c1ccc(-c2ccc(/C=N/Nc3nc(NCc4ccccc4)nc(N4CCOCC4)n3)o2)cc1	MrgX1 allo act 13
Cc1ncoc1C(=O)NC1CCCc2c1cnn2-c1ccc(C(C)(C)C)cc1 (stereo unspecified)	none (no result: MrgX1 antagonist, MrgX1 agonist, MrgX1 allo act)
CCS(=O)(=O)C1=NN2C(=N)/C(=C\c3ccc(OC(=O)c4ccco4)cc3)C(=O)N=C2S1	MrgX1 allo act 8.56
C(=N/Nc1nc(-c2ccccc2)cc(-c2ccccc2)n1)/c1cccnc1	RGS4 act -7.1
COc1ccc(CN2CCCC(C(=O)c3ccc(SC)cc3)C2)cc1Cn1cccn1 (stereo unspecified)	none
CN1[C@@H]2CC[C@H]1CC(OC(=O)C(O)c1ccccc1)C2 (stereo partly specified)	none (no result: RGS4 inh, RGS4 act)
Cn1ncc2c(N3CCN(c4ccccc4F)CC3)ncnc21	none
CCN(CC)C(CNC(=O)c1cc(=O)[nH]c2ccccc12)c1ccccc1Cl (stereo unspecified)	RGS4 act -7.47
C=CCOC(=O)C1=C(C)NC(=O)NC1c1cc(Cl)cc(Cl)c1OC (stereo unspecified)	none
CC1CCN(CC(CS(=O)(=O)c2ccc([N+](=O)[O-])cc2)N2CCC(C)CC2)CC1 (stereo unspecified)	MrgX1 antagonist -5.15
O=C(Nc1ccc(C(=O)N2CCCC2)cc1)c1ccccc1Br	none
Cc1cc(NC(=O)C(C)Oc2ccccc2)no1 (stereo unspecified)	none
CCOC(=O)[C@@H]1[C@H]2COc3ccc(Br)cc3[C@@H]2N2C(=O)N(c3cccc(F)c3)C(=O)[C@@]12C	none
